Data taken from article PMC8381683 (Pharmacology Research & Perspectives, 2021).
Like-named read-outs stand apart in the source and are kept apart here.

How the values were obtained:
male Wistar rats = experiment: Behavioral drug sensitization in the rat; type: in vivo
Summary of the method: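 Male Wistar rats (240–270 g) habituated 1 h in the test room before each daily session. Dosed p.o. (vehicle 1% methylcellulose, 4 ml/kg) or i.p. (saline) immediately before placement in the same dim (5 lux) 76×76 cm open field. Five sessions between 1 and 5 p.m. on 5 successive days. Locomotion video-tracked for 40 min. n=5–6. ANOVA/Fisher's LSD versus vehicle; paired t test versus day 1.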

[1] = for Brain AUC0-8h / Brain C max / Brain C max (molar): 10 mg/kg, p.o., male Swiss mice; for Brain C max at pharmacologically active doses / Brain C max at pharmacologically active doses (molar): male, Swiss, mouse, in vivo, po
C57BL/6J mice [2] = experiment: Food intake in the mouse; type: in vivo
Summary of the method: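 C57BL/6J mice (24–26 g) single-housed on a reversed 12 h/12 h cycle, lights off at 9:00 a.m. Test compound given p.o. (vehicle 1% methylcellulose in water, 10 ml/kg) or i.p. 15 min before lights-off. Food consumption recorded at 1:00 p.m., 4 h after lights-off. 8 mice per group.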

human NET (SLC6A2) = human NET (SLC6A2) (Homo sapiens, UniProt P23975); experiment: fluorescence-based neurotransmitter transporter uptake assay, NET; type: cell-based
in vivo = conditions: male, Swiss, mouse, po, 10 mg/kg
[3] = molecular target: human H3 histamine receptor (Homo sapiens, UniProt Q9Y5N1); experiment: [35S]-GTPγS functional binding assay on the H3 histamine receptor; type: biochemical
[4] = tested on: tele-methylhistamine in the brain of mice; conditions: cited from earlier work
[5] = tested on: DA turnover in the rat striatum; experiment: In vivo DA turnover and serotonin biomarkers in the rat striatum
[6] = tested on: extracellular DA in the rat nucleus accumbens; experiment: In vivo microdialysis in the rat nucleus accumbens; conditions: p.o.
Summary of the method: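 Under chloral hydrate (400 mg/kg i.p.), rats received a stereotaxic guide cannula in nucleus accumbens (AP +1.2 mm from bregma, […], DV −5.8 mm from dura). Recovery ≥5 days, single-housed. In freely moving rats, extracellular DA sampled via a 2-mm microdialysis probe after oral test compound or vehicle (1% methylcellulose in water, 5 ml/kg). n=5–8. ANOVA/Dunnett versus vehicle.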

[7] = tested on: tele-methylhistamine in the brain of mice; experiment: Assay of tele-methylhistamine in the brain of mice; type: in vivo, mouse; conditions: 30 and 100 mg/kg, p.o., 90 min after treatment
Summary of the method: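 Male OF1 mice (22–25 g) fasted 16 h, then dosed orally with test compound or vehicle (1% methylcellulose in water, 10 ml/kg). Killed 90 min later. Brain homogenised in 10 volumes ice-cold 0.4 N perchloric acid and centrifuged 2000 g, 30 min, 4℃. Supernatant stored at −20℃. Tele-methylhistamine measured by enzyme immunoassay.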

C57BL/6J mice [8] = experiment: Spontaneous locomotor activity in the mouse; type: in vivo; conditions: p.o.
human DAT (SLC6A3) = human DAT (SLC6A3) (Homo sapiens, UniProt Q01959); experiment: cell-based
human SERT (SLC6A4) = human SERT (SLC6A4) (Homo sapiens, UniProt P31645); experiment: cell-based; type: cell-based
[9] = cited from earlier work
[10] = tested on: extracellular DA in the rat nucleus accumbens; conditions: cited from earlier work
C57BL/6J mice [11] = experiment: Effect of pitolisant on solriamfetol- or modafinil-induced locomotor activity; type: in vivo, mouse; conditions: pitolisant 20 mg/kg, p.o.
[12] = 10 mg/kg, p.o., male Swiss mice, ref Ligneau et al. 29, cited from earlier work
[13] = 64 mg/kg, i.p., fifth day of repeated administration
[14] = D-amphetamine i.p., dose and time not given

human SERT (SLC6A4), sequence (P31645 whole entry): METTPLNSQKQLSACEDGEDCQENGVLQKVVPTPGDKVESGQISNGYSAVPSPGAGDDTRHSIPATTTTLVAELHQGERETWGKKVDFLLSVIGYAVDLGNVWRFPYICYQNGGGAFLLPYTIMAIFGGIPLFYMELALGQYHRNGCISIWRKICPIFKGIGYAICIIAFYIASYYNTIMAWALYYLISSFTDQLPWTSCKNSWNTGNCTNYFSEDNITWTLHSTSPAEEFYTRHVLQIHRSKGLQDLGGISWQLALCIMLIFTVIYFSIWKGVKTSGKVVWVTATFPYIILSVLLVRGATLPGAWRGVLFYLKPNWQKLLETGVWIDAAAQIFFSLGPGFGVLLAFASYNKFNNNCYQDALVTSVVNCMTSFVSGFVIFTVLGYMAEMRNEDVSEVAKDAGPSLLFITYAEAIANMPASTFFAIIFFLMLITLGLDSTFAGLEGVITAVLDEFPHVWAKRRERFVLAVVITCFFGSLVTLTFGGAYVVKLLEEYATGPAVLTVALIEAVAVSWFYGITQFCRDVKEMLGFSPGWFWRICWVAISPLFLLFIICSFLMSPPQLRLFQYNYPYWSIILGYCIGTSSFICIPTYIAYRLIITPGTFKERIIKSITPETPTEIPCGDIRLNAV
human NET (SLC6A2), sequence (P23975 1-628 isoform P23975-2): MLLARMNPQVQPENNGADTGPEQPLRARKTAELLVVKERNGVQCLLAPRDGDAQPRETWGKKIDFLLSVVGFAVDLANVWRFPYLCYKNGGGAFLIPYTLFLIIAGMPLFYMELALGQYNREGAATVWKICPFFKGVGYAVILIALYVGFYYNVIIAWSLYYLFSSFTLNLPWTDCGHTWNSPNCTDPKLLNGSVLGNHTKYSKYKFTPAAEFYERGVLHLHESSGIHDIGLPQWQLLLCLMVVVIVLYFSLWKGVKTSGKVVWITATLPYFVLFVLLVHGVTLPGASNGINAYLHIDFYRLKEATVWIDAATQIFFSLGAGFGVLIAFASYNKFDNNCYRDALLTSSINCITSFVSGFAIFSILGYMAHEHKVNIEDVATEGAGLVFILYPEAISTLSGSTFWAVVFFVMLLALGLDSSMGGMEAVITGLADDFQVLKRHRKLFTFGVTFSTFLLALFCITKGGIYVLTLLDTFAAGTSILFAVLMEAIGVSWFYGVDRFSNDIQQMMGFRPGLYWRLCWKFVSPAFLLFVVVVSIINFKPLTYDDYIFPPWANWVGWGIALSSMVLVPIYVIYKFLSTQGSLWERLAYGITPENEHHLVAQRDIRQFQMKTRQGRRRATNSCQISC
human H3 histamine receptor, sequence (Q9Y5N1 whole entry): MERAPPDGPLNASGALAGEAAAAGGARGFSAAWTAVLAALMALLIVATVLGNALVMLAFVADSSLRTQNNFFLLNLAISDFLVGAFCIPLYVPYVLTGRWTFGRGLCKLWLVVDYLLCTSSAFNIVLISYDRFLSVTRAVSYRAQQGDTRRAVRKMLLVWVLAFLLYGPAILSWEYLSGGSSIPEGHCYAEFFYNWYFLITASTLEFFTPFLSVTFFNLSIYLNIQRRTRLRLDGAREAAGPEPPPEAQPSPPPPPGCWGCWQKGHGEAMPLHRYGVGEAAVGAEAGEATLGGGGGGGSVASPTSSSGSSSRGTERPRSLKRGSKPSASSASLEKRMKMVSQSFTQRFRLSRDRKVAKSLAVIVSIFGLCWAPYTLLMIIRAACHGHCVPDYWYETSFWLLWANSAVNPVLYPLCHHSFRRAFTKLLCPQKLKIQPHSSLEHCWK
human DAT (SLC6A3), sequence (Q01959 whole entry): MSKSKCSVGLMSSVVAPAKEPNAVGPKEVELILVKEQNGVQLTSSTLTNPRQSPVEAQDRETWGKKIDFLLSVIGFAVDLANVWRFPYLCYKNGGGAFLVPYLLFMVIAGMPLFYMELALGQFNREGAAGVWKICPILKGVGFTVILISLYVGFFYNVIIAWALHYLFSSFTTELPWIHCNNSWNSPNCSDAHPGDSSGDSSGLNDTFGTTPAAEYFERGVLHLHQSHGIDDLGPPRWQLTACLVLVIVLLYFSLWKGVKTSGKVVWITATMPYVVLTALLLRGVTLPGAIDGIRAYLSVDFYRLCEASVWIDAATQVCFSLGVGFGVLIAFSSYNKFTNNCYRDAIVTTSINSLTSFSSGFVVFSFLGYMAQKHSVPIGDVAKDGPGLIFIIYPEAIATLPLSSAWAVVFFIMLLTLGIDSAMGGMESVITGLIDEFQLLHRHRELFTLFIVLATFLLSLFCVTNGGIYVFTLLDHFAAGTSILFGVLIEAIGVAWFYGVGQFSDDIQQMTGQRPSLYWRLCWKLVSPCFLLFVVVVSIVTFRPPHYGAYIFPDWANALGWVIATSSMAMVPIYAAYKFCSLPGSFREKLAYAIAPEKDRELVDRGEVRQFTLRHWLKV

Compound: NC(=O)C[S+]([O-])C(c1ccccc1)c1ccccc1 (stereo not drawn) [Modafinil]
- increase of rat locomotor activity versus controls (male Wistar rats; 64 mg/kg, i.p., acute administration (day 1)): +145%
- increase of rat locomotor activity versus control rats (male Wistar rats; [13]): 419%
- increase of rat locomotor activity versus same treated rats at day 1 (male Wistar rats; [13]): 53%
- Brain AUC0-8h [1]: 2298 ng·h/g
- Brain C max [1]: 965 ± 156 ng/g
- Brain C max (molar) [1]: 3.5 µM
- Brain C max at pharmacologically active doses [1]: 6000-12 000
- Brain C max at pharmacologically active doses (molar) [1]: 22–45 µM
- reduction in food intake (4 h) (C57BL/6J mice [2]; 64 mg/kg, p.o.): 40%
- reduction in food intake (4 h) (C57BL/6J mice [2]; 96 mg/kg, p.o.): 76%
- reduction in food intake (4 h) (C57BL/6J mice [2]; 128 mg/kg, p.o.): 96%
- Ki (human NET (SLC6A2)): > 10 µM
- hNET Ki (human NET (SLC6A2); CHO cells expressing human NET, Ki from IC50 by Cheng-Prusoff): inactive
- AUC(0-t) (in vivo): 2160 ng·h/mL
- Kp (in vivo): 1.1
- Kb [3]: > 10 µM
- potency in enhancing brain tele-methylhistamine level compared with pitolisant ([4]; mice): less potent

Compound: C[C@H](N)Cc1ccccc1 [D‐amphetamine]
- decrease in food consumption compared with controls (4 h) (C57BL/6J mice [2]; 3 mg/kg, i.p.): 56%
- change of DA in the rat striatum [5, 14]: +25%
- change of DOPAC in the rat striatum [5, 14]: −15%

Compound: NC(=O)OC[C@H](N)Cc1ccccc1 [Solriamfetol]
- locomotor effect in rats (male Wistar rats; 60 mg/kg, p.o., over the 5-day repeated administration period): no significant locomotion effect
- locomotor effect in rats (male Wistar rats; 100 mg/kg, p.o., acute): no acute effects
- increase of rat locomotor activity versus controls (male Wistar rats; 100 mg/kg, p.o., day 5): 185%
- increase of rat locomotor activity versus same treated rats at day 1 (male Wistar rats; 100 mg/kg, p.o., day 5): 106%
- effect on extracellular levels of DA in the nucleus accumbens ([6]; 30 mg/kg): no effects
- increase of extracellular levels of DA in the nucleus accumbens ([6]; 100 mg/kg, 30 min after administration): +138 % of basal levels
- AUC of extracellular DA (% basal dopamine level), enhancement ([6]; 100 mg/kg, 90 min (1.5 h) post-administration period): 123%
- Brain AUC0-8h [1]: 10 990 ng/g × h
- Brain C max [1]: 3935 ± 452 ng/g
- Brain C max (molar) [1]: 20 µM
- Brain C max at pharmacologically active doses [1]: 12 000-40 000
- Brain C max at pharmacologically active doses (molar) [1]: 60–200 µM
- effect on tele-methylhistamine levels in the brain of mice [7]: no significant effect
- effect on tele-methylhistamine levels in the brain of mice ([7]; listed as solriamfetol): no effect
- inhibition of food intake (4 h) (C57BL/6J mice [2]; 30 mg/kg, p.o.): 25%
- inhibition of food intake (4 h) (C57BL/6J mice [2]; 100 mg/kg, p.o.): 40%
- Ki (human NET (SLC6A2)): 4.8 µM
- AUC(0-t) (in vivo): 1150 ng·h/mL
- Kp (in vivo): 9.6
- effect on cumulative locomotor activity over 5.5 h post-dosing (C57BL/6J mice [8]; 30 mg/kg): no effect
- Ki (human DAT (SLC6A3)): 2.4 µM
- change of DOPAC in the rat striatum ([5]; 30 mg/kg, p.o., 60 min): −11%
- effect on DOPAC/DA ratio relative to that of D-amphetamine (2 mg/kg, i.p.) ([5]; 30 mg/kg, p.o., 60 min): about 50%
- change of DA in the rat striatum ([5]; 30 mg/kg, p.o., 60 min, not significant): +4%
- decrease in the DOPAC/DA ratio in the rat striatum ([5]; 30 mg/kg, p.o., 60 min after the dose): 14%
- effect on 5-HIAA/5-HT ratio in the rat striatum ([5]; 3 and 30 mg/kg, p.o., 60 min after dosage): No effect
- Ki (human SERT (SLC6A4)): > 10 µM
- hSERT Ki (human SERT (SLC6A4); HEK293 cells expressing human SERT, Ki from IC50 by Cheng-Prusoff): inactive
- Kb [3]: > 10 µM
- plasma exposure (C max) in human at therapeutic dose ([9]; at 150 mg): ~ 820 ng/ml

Compound: Cl.Clc1ccc(CCCOCCCN2CCCCC2)cc1 [Pitolisant, 1‐{3‐[3‐(4‐Chlorophenyl)propoxy]propyl}piperidine, hydrochloride]
- locomotor effect in rats (male Wistar rats; 10 mg/kg, i.p., acute or after 5-day-repeated administrations): no hyperlocomotion effects
- effect on levels of extracellular DA in the rat nucleus accumbens [10]: no effect
- reduction of modafinil-induced hyperlocomotion (C57BL/6J mice [11]; modafinil 64 mg/kg): 58%
- effect on modafinil-induced hyperlocomotion (C57BL/6J mice [11]; modafinil 128 mg/kg): not further reduced
- effect on solriamfetol-induced hyperlocomotion (C57BL/6J mice [11]; solriamfetol 30 mg/kg): fully normalized
- reduction of solriamfetol-induced hyperlocomotion (C57BL/6J mice [11]; solriamfetol 100 mg/kg): 68%
- Brain C max at pharmacologically active doses [1]: 10 000-20 000
- Brain C max at pharmacologically active doses (molar) [1]: 35–70 µM
- effect on food intake during the initial 4 h of the night phase (C57BL/6J mice [2]; 10 and 20 mg/kg, p.o.): did not modify
- Ki (human NET (SLC6A2)): 2.5 µM
- effect on cumulative locomotor activity over 5.5 h post-dosing (C57BL/6J mice [8]; 10 and 20 mg/kg): no significant effect
- Ki (human DAT (SLC6A3)): 4.1 µM
- Ki (human SERT (SLC6A4)): 5.79 µM
- Brain/plasma AUC ratio ([12]; AUC0-8h): 23.5
- Brain AUC0-8h [12]: 34 686 ng/g × h
- Brain C max (molar) [12]: 35 µM
- Brain T max [12]: 30 min
- Plasma AUC0-8h [12]: 1475 ng·h/mL
- Plasma C max [12]: 441 ± 69 ng/mL
- Plasma T max [12]: 30 min
- ED50, enhancement of brain tele-methylhistamine level ([4]; p.o., in mice): 1.6 mg/kg
- plasma exposure (C max) in human at therapeutic dose ([9]; at 40 mg): ~ 36 ng/ml
